According to ChEMBL document CHEMBL1130212, “Synthesis and structure-activity relationships of 6,7-benzomorphan derivatives as antagonists of the NMDA receptor-channel complex” (J Med Chem, 1997):

Key:
Mu-type opioid receptor = Mu-type opioid receptor (Rattus norvegicus, UniProt P33535); test: Inhibition of [3H]dihydromorphine binding to opioid receptor mu 1 in rat brain cortical membranes.; assay type: cell membranes, Membrane
How it was run: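 Rat brain without cerebellum membranes incubated 30 min at 25 °C with 0.5 nmol/L [3H]dihydromorphine. Binding stopped by rapid filtration; filter radioactivity counted by scintillation. Ki from computer-aided curve fitting.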

Mus musculus [1] = test: The ID50 value represent the effective dose at which half of the mice were protected against the lethality induced by 200 mg/kg NMDA; assay type: functional; details: read-out: ID50 (the source's name)
How it was run: (§1)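 Male mice (20 to 30 g), groups of five, given test compound s.c. (0.01 mL/g) at different doses; NMDA 200 mg/kg i.p. 15 min later. Each mouse observed 20 min in an individual jar; percentage dying recorded. ID50 from log-probit analysis of four doses, or mean ± SEM of up to four independent experiments.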

Glutamate NMDA receptor = test: Inhibition of [3H]MK-801 binding to N-methyl-D-aspartate glutamate receptor in rat brain cortical membranes.; assay type: cell membranes, Membrane
Mus musculus [2] = test: Effective dose at which half of the mice were protected against the lethality induced by 200 mg/kg NMDA.; assay type: functional; details: read-out: ID50 (the source's name); how it was run: as §1
Mus musculus [3] = test: The ID50 values represent the effective dose at which half of the mice were protected against the lethality induced by 200 mg/kg NMDA; assay type: functional; details: read-out: ID50 (the source's name); how it was run: as §1

Sequence of Mu-type opioid receptor (P33535 whole entry): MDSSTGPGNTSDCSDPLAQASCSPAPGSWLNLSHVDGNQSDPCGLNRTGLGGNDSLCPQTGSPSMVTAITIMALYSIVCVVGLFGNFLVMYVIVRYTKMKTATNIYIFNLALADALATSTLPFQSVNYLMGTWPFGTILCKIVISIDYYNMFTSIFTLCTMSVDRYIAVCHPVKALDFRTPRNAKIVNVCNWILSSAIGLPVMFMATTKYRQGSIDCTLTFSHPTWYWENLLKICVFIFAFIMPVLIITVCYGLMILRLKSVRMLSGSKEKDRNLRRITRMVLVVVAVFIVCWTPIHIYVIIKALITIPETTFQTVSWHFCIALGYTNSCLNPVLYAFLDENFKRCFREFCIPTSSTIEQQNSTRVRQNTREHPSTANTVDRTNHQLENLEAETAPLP

SMILES	Ki (Mu-type opioid receptor)	ED50 (Mus musculus [1])	Ki (Glutamate NMDA receptor)	ED50 (Mus musculus [2])	ED50 (Mus musculus [3])
CO[C@H](C)CN1CC[C@@]2(C)c3ccccc3C[C@@H]1C2(C)C	42300 nM	6.8 mg/kg	29.9 nM	–	–
CS[C@H](C)CN1CC[C@]2(C)c3cc(O)ccc3C[C@@H]1[C@@H]2C	7.7 nM	–	1090 nM	–	–
CS[C@@H](C)CN1CC[C@]2(C)c3cc(O)ccc3C[C@@H]1[C@@H]2C	3.2 nM	–	223 nM	1.7 mg/kg	–
CO[C@@H](C)CN1CC[C@]2(C)c3ccc(O)cc3C[C@H]1C2(C)C	1340 nM	–	685 nM	81 mg/kg	–
CS[C@@H](C)CN1CC[C@]2(C)c3cc(O)ccc3C[C@@H]1[C@H]2C	97 nM	–	83 nM	2.1 mg/kg	–
CO[C@H](C)CN1CC[C@@]2(C)c3cc(O)ccc3C[C@H]1[C@@H]2C	34800 nM	–	76600 nM	> 30 mg/kg	–
CCCN1CC[C@]2(C)c3cc(O)ccc3C[C@@H]1[C@H]2C	–	–	373 nM	–	–
C=CCN1CCC2(C)c3cc(O)ccc3CC1C2(C)C (configuration not stated)	–	–	380 nM	4.7 mg/kg	–
C=CCN1CC[C@]2(C)c3cc(O)ccc3C[C@@H]1[C@@H]2C	–	–	1500 nM	> 30 mg/kg	–
C=CCN1CC[C@@]2(C)c3cc(O)ccc3C[C@H]1[C@H]2C	–	–	1210 nM	8.2 mg/kg	–
CO[C@@H](C)CN1CC[C@@]2(C)c3cc(O)ccc3C[C@H]1[C@H]2C	5300 nM	–	22000 nM	> 30 mg/kg	–
CO[C@H](C)CN1CC[C@]2(C)c3cc(O)ccc3C[C@@H]1[C@H]2C	212 nM	–	195 nM	0.9 mg/kg	–
CO[C@H](C)CN1CC[C@@]2(C)c3cc(O)ccc3C[C@H]1[C@H]2C	18400 nM	–	9550 nM	> 30 mg/kg	–
C=CCN1CCC2(C)c3ccc(O)cc3CC1C2(C)C (configuration not stated)	–	–	99 nM	5 mg/kg	–
CO[C@@H](C)CN1CC[C@@]2(C)c3ccc(O)cc3C[C@@H]1C2(C)C	18.2 nM	–	7.1 nM	2.1 mg/kg	–
CCO[C@@H](C)CN1CC[C@]2(C)c3cc(O)ccc3C[C@@H]1[C@@H]2C	–	–	1150 nM	–	–
COC(C)(C)CN1CC[C@]2(C)c3cc(O)ccc3C[C@@H]1[C@@H]2C	5.6 nM	–	281 nM	2.9 mg/kg	–
C=CCN1CCC2(C)c3cccc(O)c3CC1C2(C)C (configuration not stated)	–	–	630 nM	10.4 mg/kg	–
CO[C@H](C)CN1CC[C@]2(C)c3c(O)cccc3C[C@H]1C2(C)C	–	–	364 nM	–	–
C[C@@H]1[C@H]2Cc3ccc(O)cc3[C@@]1(C)CCN2C[C@@H](C)O	–	–	425 nM	–	–
CCCN1CC[C@@]2(C)c3cc(O)ccc3C[C@H]1[C@@H]2C	–	–	43600 nM	–	–
CO[C@H](C)CN1CC[C@]2(C)c3ccc(O)cc3C[C@H]1C2(C)C	–	–	545 nM	–	–
CCO[C@@H](C)CN1CC[C@]2(C)c3cc(O)ccc3C[C@@H]1[C@H]2C	–	–	1260 nM	–	–
CS[C@H](C)CN1CC[C@]2(C)c3cc(O)ccc3C[C@@H]1[C@H]2C	236 nM	–	406 nM	–	–

SMILES	Ki (Mu-type opioid receptor)	ED50 (Mus musculus [1])	Ki (Glutamate NMDA receptor)	ED50 (Mus musculus [2])	ED50 (Mus musculus [3])
CC[C@@H](CN1CC[C@]2(C)c3cc(O)ccc3C[C@@H]1[C@H]2C)OC	–	–	66 nM	0.3 mg/kg	–
CO[C@H](C)CN1CC[C@]2(C)c3cc(O)ccc3C[C@@H]1[C@@H]2C	146 nM	–	248 nM	7.2 mg/kg	–
C=CCN1CCC2(C)c3c(O)cccc3CC1C2(C)C (configuration not stated)	–	–	106 nM	1.7 mg/kg	–
CO[C@H](C)CN1CC[C@@]2(C)c3ccc(O)cc3C[C@@H]1C2(C)C	3400 nM	–	4.5 nM	0.4 mg/kg	–
CO[C@@H](C)CN1CC[C@]2(C)c3cc(O)ccc3C[C@@H]1[C@@H]2C	1 nM	–	234 nM	2.3 mg/kg	–
CO[C@@H](C)CN1CC[C@@]2(C)c3cc(O)ccc3C[C@H]1[C@@H]2C	–	–	> 100000 nM	–	–
CO[C@H](C)CN1CC[C@@]2(C)c3c(O)cccc3C[C@@H]1C2(C)C	11400 nM	–	34 nM	0.5 mg/kg	–
CCC[C@H](CN1CC[C@]2(C)c3cc(O)ccc3C[C@@H]1[C@H]2C)OC	–	–	1840 nM	–	–
CO[C@@H](C)CN1CC[C@]2(C)c3cc(O)ccc3C[C@@H]1[C@H]2C	3.5 nM	–	35.7 nM	0.6 mg/kg	–
COCCCN1CC[C@]2(C)c3cc(O)ccc3C[C@@H]1[C@@H]2C	–	–	991 nM	–	> 30 mg/kg
CO[C@@H](C)CN1CC[C@@]2(C)c3ccccc3C[C@@H]1C2(C)C	144 nM	–	15.8 nM	23 mg/kg	–
CC[C@H](CN1CC[C@]2(C)c3cc(O)ccc3C[C@@H]1[C@H]2C)OC	–	–	557 nM	3 mg/kg	–
CCCN1CC[C@@]2(C)c3cc(O)ccc3C[C@H]1[C@H]2C	–	–	2850 nM	> 30 mg/kg	–
CO[C@@H](C)CN1CC[C@]2(C)c3cc(O)ccc3C[C@H]1C2(C)C	6020 nM	–	50400 nM	> 30 mg/kg	–
COC(C)(C)CN1CC[C@]2(C)c3cc(O)ccc3C[C@@H]1[C@H]2C	–	–	221 nM	5.5 mg/kg	–
CO[C@H](C)CN1CC[C@@]2(C)c3cc(O)ccc3C[C@@H]1C2(C)C	108 nM	–	12.4 nM	0.7 mg/kg	–
CO[C@@H](C)CN1CC[C@@]2(C)c3cc(O)ccc3C[C@@H]1C2(C)C	1.6 nM	–	5.6 nM	0.2 mg/kg	–
CO[C@@H](C)CN1CC[C@@]2(C)c3c(O)cccc3C[C@@H]1C2(C)C	20.9 nM	–	15 nM	0.8 mg/kg	–
CO[C@H](C)CN1CC[C@]2(C)c3cc(O)ccc3C[C@H]1C2(C)C	14000 nM	–	13900 nM	–	–
CCCN1CC[C@]2(C)c3cc(O)ccc3C[C@@H]1[C@@H]2C	–	–	588 nM	> 30 mg/kg	–
CCC[C@@H](CN1CC[C@]2(C)c3cc(O)ccc3C[C@@H]1[C@H]2C)OC	–	–	490 nM	–	–
CCO[C@H](C)CN1CC[C@]2(C)c3cc(O)ccc3C[C@@H]1[C@H]2C	–	–	1290 nM	–	–
CCO[C@H](C)CN1CC[C@]2(C)c3cc(O)ccc3C[C@@H]1[C@@H]2C	–	–	1840 nM	–	–
